# Results published in ChEMBL document CHEMBL1154145, “Inhibitory effect of macabarterin, a polyoxygenated ellagitannin from Macaranga barteri, on human neutrophil respiratory burst activity” (J Nat Prod, 2008).
# How the values were obtained:
# [1] = Antiinflammatory activity in human neutrophils assessed as respiratory burst inhibition at 1000 ug/ml by WST-1 assay; type: functional; details: Neutrophil
# Outline: (§1)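 Neutrophils came from heparinized blood of healthy volunteers, diluted with modified Hank's solution (MHS, pH 7.4), left 20 min at RT, then Ficoll-separated (>97% trypan-blue viable). 1.0 × 10^4 cells/mL in MHS with 250 µM WST-1 and compound were equilibrated at 37 °C. Opsonized zymosan A (15 mg/mL, pooled human serum) was added to start the reaction. A450 was read. Inhibition was calculated against a DMSO blank from five replicates.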
# [2] = Antiinflammatory activity in human neutrophils assessed inhibition of superoxide anions production; type: functional, cell-based; details: Neutrophil; outline: as §1
IC50 [2],Compound,inhibition at 1000 µg/mL [1]
,COc1c(O)cc2c(=O)oc3c(O)c(O)cc4c(=O)oc1c2c34,13.7%
,COc1c(O[C@@H]2OC[C@@H](O)[C@H](O)[C@H]2O)cc2c(=O)oc3c(O)c(O)cc4c(=O)oc1c2c34,29.1%
279 µg/mL,CC(=O)Oc1ccccc1C(=O)O [ASPIRIN],70.5%
,O=c1oc2c(O)c(O)cc3c(=O)oc4c(O)c(O)cc1c4c23 [ELLAGIC ACID],27.1%
,O=C(O)c1cc(O)c(O)c(O)c1 [GALLIC ACID],42.9%
758 µg/mL,COc1ccc2c(c1)c(CC(=O)O)c(C)n2C(=O)c1ccc(Cl)cc1 [INDOMETHACIN],58.8%
821 µg/mL,O=C(O[C@@H]1O[C@@H]2COC(=O)c3cc(O)c(O)c(O)c3-c3c(cc(O)c(O)c3O)C(=O)O[C@@H]3[C@H]1OC(=O)c1cc(O)c(O)c4c1C1C5(C[C@]6(O)OC[C@@H](O)[C@@H]6C[C@@H]5C(O)(O)C(O)(O)[C@]1(O)O4)C(=O)O[C@@H]32)c1cc(O)c(O)c(O)c1 (stereo partly specified) [MACABARTERIN],73.2%
,COc1cc2ccc(=O)oc2cc1O [SCOPOLETIN],31.2%
